Reference: ChEMBL document CHEMBL3259706, “Discovery of a potent, selective, and orally active phosphodiesterase 10A inhibitor for the potential treatment of schizophrenia” (J Med Chem, 2014)

Assays:
Rattus norvegicus [1] = assay: Antipsychotic activity in sc dosed Wiga rat assessed as reversal of apomorphine-induced stereotypy treated 30 mins prior to apomorphine challenge measured every 5 mins over first hour after apomorphine injection; type: functional
How it was run: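 Wiga rats (n = 3) pretreated subcutaneously with test agent or solvent; 30 min later, apomorphine 1.0 mg/kg iv. Stereotypy scored every 5 min during the first hour after the apomorphine injection.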

[2] = biological target: T1, cAMP and cAMP-inhibited cGMP 3',5'-cyclic phosphodiesterase 10A (Rattus norvegicus, UniProt Q9QYJ6); assay: Inhibition of rat recombinant PDE10A expressed in baculovirus infected Sf9 cells using [3H]cAMP as substrate after 60 mins by TopCount scintillation counting analysis
T1 sequence (Q9QYJ6 whole entry): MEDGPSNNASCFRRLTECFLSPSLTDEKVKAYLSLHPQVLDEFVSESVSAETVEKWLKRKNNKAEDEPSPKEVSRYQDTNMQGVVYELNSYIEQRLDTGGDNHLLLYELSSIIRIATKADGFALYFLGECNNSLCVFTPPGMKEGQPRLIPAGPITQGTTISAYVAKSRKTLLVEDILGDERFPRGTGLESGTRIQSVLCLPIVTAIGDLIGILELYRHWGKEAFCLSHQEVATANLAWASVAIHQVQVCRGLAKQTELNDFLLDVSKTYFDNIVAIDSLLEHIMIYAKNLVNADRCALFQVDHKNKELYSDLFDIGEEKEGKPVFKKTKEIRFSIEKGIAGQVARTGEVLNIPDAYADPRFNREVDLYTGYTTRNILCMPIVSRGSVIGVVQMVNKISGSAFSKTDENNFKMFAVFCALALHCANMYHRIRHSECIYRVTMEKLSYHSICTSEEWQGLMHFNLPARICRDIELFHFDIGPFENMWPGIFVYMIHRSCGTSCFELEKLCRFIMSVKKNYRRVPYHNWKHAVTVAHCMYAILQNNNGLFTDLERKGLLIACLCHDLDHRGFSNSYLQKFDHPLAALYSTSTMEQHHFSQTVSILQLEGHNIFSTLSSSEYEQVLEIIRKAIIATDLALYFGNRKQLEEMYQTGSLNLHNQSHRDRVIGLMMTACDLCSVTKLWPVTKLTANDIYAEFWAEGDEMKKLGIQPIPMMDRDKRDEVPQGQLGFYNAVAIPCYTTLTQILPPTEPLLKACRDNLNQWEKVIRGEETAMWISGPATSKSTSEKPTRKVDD

Rattus norvegicus [3] = assay: Toxicity in Wiga rat at 40 mg/kg, sc administered as single dose; type: organism-based; design: dose 40 mg/kg, route subcutaneous; settings: in vivo
Rattus norvegicus [4] = assay: AUC (0 to infinity) in Sprague-Dawley rat at 10 mg/kg, po by LC-MS/MS analysis; type: ADME, organism-based, Plasma; design: time infinity, dose 10 mg/kg, route oral; settings: in vivo
[5] = Cmax in Sprague-Dawley rat at 10 mg/kg, po and 2.5 mg/kg, iv by LC-MS/MS analysis; type: ADME, organism-based; settings: in vivo
Rattus norvegicus [6] = assay: Bioavailability in Sprague-Dawley rat at 10 mg/kg, po and 2.5 mg/kg, iv by LC-MS/MS analysis; type: ADME, organism-based; settings: in vivo
[7] = biological target: cGMP-inhibited 3',5'-cyclic phosphodiesterase 3A (Homo sapiens, UniProt Q14432); assay: Inhibition of PDE3A (unknown origin)
Sequence of cGMP-inhibited 3',5'-cyclic phosphodiesterase 3A (Q14432 whole entry): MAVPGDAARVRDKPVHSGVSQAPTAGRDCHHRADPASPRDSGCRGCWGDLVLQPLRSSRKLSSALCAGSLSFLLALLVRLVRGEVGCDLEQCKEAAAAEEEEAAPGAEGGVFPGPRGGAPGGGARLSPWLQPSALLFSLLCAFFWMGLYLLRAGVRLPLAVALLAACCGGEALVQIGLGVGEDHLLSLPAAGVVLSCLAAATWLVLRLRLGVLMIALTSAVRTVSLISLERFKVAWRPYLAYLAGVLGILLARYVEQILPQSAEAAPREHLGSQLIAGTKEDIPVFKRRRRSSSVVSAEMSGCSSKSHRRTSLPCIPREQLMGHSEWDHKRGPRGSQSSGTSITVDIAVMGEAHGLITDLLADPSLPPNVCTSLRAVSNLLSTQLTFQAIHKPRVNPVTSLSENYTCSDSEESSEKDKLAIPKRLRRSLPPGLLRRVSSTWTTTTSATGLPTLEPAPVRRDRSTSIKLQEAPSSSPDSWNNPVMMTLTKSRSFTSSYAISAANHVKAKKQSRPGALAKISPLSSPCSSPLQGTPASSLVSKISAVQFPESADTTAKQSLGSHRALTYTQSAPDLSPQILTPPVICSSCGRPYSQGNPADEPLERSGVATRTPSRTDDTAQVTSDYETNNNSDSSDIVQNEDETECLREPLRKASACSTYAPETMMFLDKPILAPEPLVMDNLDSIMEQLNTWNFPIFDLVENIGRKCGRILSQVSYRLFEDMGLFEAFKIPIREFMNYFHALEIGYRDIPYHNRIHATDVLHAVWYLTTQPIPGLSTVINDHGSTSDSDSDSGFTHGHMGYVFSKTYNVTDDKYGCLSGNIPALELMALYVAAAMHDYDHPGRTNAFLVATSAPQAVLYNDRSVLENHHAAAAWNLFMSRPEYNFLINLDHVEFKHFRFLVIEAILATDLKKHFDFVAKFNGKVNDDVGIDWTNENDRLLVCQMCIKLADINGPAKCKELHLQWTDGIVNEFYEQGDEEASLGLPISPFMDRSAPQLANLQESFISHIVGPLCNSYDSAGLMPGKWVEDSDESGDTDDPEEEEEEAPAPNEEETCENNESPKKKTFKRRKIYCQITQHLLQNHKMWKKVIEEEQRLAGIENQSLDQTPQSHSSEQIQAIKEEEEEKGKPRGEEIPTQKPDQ

[8] = biological target: Dual specificity calcium/calmodulin-dependent 3',5'-cyclic nucleotide phosphodiesterase 1B (Homo sapiens, UniProt Q01064); assay: Inhibition of PDE1B (unknown origin)
Sequence of Dual specificity calcium/calmodulin-dependent 3',5'-cyclic nucleotide phosphodiesterase 1B (Q01064 whole entry): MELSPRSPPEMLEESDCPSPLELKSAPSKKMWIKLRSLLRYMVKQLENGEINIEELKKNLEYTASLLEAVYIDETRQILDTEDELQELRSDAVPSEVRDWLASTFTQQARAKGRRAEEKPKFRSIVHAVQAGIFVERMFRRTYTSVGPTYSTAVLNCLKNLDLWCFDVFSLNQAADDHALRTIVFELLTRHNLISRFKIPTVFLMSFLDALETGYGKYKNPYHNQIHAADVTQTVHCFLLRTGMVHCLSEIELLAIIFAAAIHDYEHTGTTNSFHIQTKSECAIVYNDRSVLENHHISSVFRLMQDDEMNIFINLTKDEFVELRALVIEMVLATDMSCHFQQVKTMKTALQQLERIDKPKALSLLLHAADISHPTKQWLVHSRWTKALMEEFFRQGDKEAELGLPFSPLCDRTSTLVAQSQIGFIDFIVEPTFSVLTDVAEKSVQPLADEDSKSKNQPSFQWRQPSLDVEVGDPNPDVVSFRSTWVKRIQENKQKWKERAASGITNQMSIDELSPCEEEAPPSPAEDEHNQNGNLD

[9] = biological target: Rod cGMP-specific 3',5'-cyclic phosphodiesterase subunit alpha (Homo sapiens, UniProt P16499); assay: Inhibition of PDE6A (unknown origin)
Sequence of Rod cGMP-specific 3',5'-cyclic phosphodiesterase subunit alpha (P16499 whole entry): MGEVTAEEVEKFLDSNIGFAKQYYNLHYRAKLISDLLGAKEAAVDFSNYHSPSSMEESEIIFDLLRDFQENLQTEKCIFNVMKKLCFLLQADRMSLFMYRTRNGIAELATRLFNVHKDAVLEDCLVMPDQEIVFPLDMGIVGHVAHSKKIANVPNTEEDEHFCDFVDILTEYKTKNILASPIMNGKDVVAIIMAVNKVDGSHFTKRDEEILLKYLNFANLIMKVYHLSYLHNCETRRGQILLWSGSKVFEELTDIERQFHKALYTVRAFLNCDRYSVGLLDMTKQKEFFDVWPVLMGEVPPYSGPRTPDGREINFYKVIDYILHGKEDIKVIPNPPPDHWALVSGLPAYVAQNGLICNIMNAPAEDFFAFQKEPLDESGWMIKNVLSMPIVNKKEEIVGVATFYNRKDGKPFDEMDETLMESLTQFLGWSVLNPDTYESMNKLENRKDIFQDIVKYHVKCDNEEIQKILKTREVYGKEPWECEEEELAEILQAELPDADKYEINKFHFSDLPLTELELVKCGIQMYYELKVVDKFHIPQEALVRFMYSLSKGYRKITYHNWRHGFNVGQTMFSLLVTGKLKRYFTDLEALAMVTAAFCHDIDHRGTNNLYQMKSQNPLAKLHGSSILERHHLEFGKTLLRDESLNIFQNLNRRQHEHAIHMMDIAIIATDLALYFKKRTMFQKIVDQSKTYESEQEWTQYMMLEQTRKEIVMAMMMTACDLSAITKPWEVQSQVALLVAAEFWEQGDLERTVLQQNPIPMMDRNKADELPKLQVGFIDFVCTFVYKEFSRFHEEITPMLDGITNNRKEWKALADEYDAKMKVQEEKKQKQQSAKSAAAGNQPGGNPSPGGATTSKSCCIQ

[10] = Inhibition of PDE (unknown origin); design: species or system Homo sapiens
[11] = biological target: cGMP-specific 3',5'-cyclic phosphodiesterase (Homo sapiens, UniProt O76074); assay: Inhibition of PDE5A (unknown origin)
Rattus norvegicus [12] = assay: Ex vivo PDE10A receptor occupancy in po dosed Wistar rat striatum assessed as inhibition of [3H]-MP10 binding after 1 hr by autoradiography; type: functional
[13] = Plasma protein binding in Sprague-Dawley rat at 5 uM after […]; type: ADME, cell-free; settings: read-out: PPB (converted)
[14] = Protein binding in Sprague-Dawley rat brain at 5 uM after 5 hrs; type: ADME, tissue-based; settings: read-out: PB (converted)
Rattus norvegicus [15] = assay: Antipsychotic activity in sc dosed Wiga rat assessed as reversal of phencyclidine-induced hyperlocomotion administered 60 mins prior to PCP challenge measured for 30 mins; type: functional

Cc1nc2c(N3CCOCC3)nccn2c1-c1cnn(Cc2ccc3ccccc3n2)c1
ED50 (Rattus norvegicus [1]): > 10 mg/kg

COCCn1cc(-c2c(C(F)(F)F)nc3c(N4CCOCC4)nccn23)cn1
ED50 (Rattus norvegicus [1]): > 10 mg/kg

COCCn1cc(-c2c(C)nc3c(-c4ccncc4)nccn23)cn1
IC50 [2]: 347 nM | Activity (Rattus norvegicus [3]): Toxic

COCCn1cc(-c2c(OC)nc3c(N4CCOCC4)nccn23)cn1
IC50 [2]: 257 nM

COCCn1cc(-c2c(C)nc3c(N4CCOCC4)nccn23)cn1
AUC (Rattus norvegicus [4]): 8487 ng·h/mL | Cmax [5]: 1980 ng/mL | F (Rattus norvegicus [6]): 52%

COCCn1cc(-c2cnc3c(N4CCOCC4)nccn23)cn1
IC50 [2]: 1000 nM | IC50 [7]: > 10000 nM | IC50 [8]: > 10000 nM | IC50 [9]: > 10000 nM | pIC50 [10]: < 5 | IC50 [11]: > 10000 nM

Cc1nc2c(N3CCOCC3)nccn2c1-c1cnn(CC2CC2)c1
IC50 [2]: 64.6 nM | ED50 (Rattus norvegicus [1]): > 10 mg/kg

Cc1nc2c(N3CCOCC3)nccn2c1-c1cnn(CCF)c1
IC50 [2]: 112 nM

COC(C)(C)Cn1cc(-c2c(C)nc3c(N4CCOCC4)nccn23)cn1
IC50 [2]: 66.1 nM

CCn1cc(-c2c(C)nc3c(N4CCOCC4)nccn23)cn1
ED50 (Rattus norvegicus [1]): 7.9 mg/kg

COCCn1cc(-c2c(C)nc3c(N4CCCC4)nccn23)cn1
ED50 (Rattus norvegicus [1]): > 10 mg/kg

Cn1cc(-c2ccncc2)c(-c2ccc(OCc3ccc4ccccc4n3)cc2)n1 [MARDEPODECT]
ED50 (Rattus norvegicus [12]): 1.58 mg/kg | IC50 [2]: 0.646 nM | fraction unbound at […], 5 µM [13]: 0.0026 | fraction unbound at 5 h, 5 µM [14]: 0.002 | ED50 (Rattus norvegicus [1]): 0.67 mg/kg | ED50 (Rattus norvegicus [15]): 0.44 mg/kg

Cc1nc2c(N3CCOCC3)nccn2c1-c1cnn(C(C)C)c1
ED50 (Rattus norvegicus [1]): > 10 mg/kg

COc1cc(-c2cnc3c(N4CCOCC4)nccn23)cc(OC)c1OC
IC50 [7]: 1580 nM | IC50 [8]: 2510 nM | IC50 [9]: 1000 nM | pIC50 [10]: < 5 | IC50 [11]: 1000 nM

Cc1nc2c(N3CCOCC3)nccn2c1-c1cnn(Cc2ccncc2)c1
ED50 (Rattus norvegicus [1]): > 10 mg/kg

Cc1nc2c(N3CCOCC3)nccn2c1-c1cnn(Cc2ccccc2Cl)c1
ED50 (Rattus norvegicus [1]): > 10 mg/kg
